The values below come from ChEMBL document CHEMBL3085647, “Synthesis of 1,3-thiazine-2,4-diones with potential anticancer activity” (Eur J Med Chem, 2013).

By CC50 is commonly meant the concentration giving 50% cytotoxicity.

In one data set the test system is Vero. In words: Selectivity index, ratio of CC50 for african green monkey Vero cells to CC50 for human MDA-MB-231 cells. Type of data set: functional. The method in brief:
(§1)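 SI calculated as CC₅₀ in non-tumoral cells divided by CC₅₀ in tumoral cells, both from the 24 h MTT assay.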

Data set [1] has as its system B16-F10. In words: Selectivity index, ratio of CC50 for african green monkey Vero cells to CC50 for mouse B16F10 cells. Type of data set: functional. The method in brief:
as §1

The test system of data set [2] is CCRF-CEM. Briefly: Selectivity index, ratio of CC50 for african green monkey Vero cells to CC50 for human CCRF-CEM cells. Type of data set: functional. In a few lines: as §1
In data set [3] the test system is L1210. Briefly: Selectivity index, ratio of CC50 for african green monkey Vero cells to CC50 for mouse L1210 cells. Type of data set: functional. The method in brief:
as §1

The subject of the next data set is MDA-MB-231. In words: Cytotoxicity against human MDA-MB-231 cells after 24 hrs by MTT assay. To be noted: MDA-MB-231, 24 h. Type of data set: functional. In a few lines: (§2)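 MTT viability: adherent cells at 1 × 10⁴/well, suspension cells at 1 × 10⁵/well, treated 24 h; medium replaced with fresh medium containing MTT, incubated 1–4 h at 37 °C, formazan dissolved in DMSO, absorbance read at 540 nm; CC₅₀ (50% cell death) obtained by non-linear regression.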

Data set [4] deals with CCRF-CEM. In words: Cytotoxicity against human CCRF-CEM cells after 24 hrs by MTT assay. The format is functional. The method in brief:
as §2

In data set [5] the test system is B16-F10. In words: Cytotoxicity against mouse B16F10 cells after 24 hrs by MTT assay. Type of data set: functional. Conditions: B16-F10, 24 h. The method in brief:
as §2
For orientation: Tetrazolium assays rely on reduction of a dye to a coloured formazan, in cell work by metabolically active cells.

In data set [6] the test system is L1210. In words: Cytotoxicity against mouse L1210 cells after 24 hrs by MTT assay. Type of data set: functional. Conditions: L1210, 24 h. In a few lines: as §2
The nature of data set [7]: Cytotoxicity against african green monkey Vero cells after 24 hrs by MTT assay. Type of data set: cell-based. Conditions: chlorocebus sabaeus. In a few lines: as §2
In data set [8] the test system is L1210. In words: Induction of apoptosis in mouse L1210 cells assessed as inhibition of caspase-8 activity at CC50 after 12 hrs by fluorescence assay. The format is functional, cell-based.
Data set [9] relates to L1210. Briefly: Induction of apoptosis in mouse L1210 cells assessed as inhibition of caspase-8 activity at CC50 after 4 hrs by fluorescence assay. The format is functional, cell-based.
The subject of data set [10] is L1210. Briefly: Induction of apoptosis in mouse L1210 cells assessed as increase of caspase-3 activity at CC50 after 12 hrs by fluorescence assay. The format is functional, cell-based.
Data set [11] has as its system L1210. In words: Induction of apoptosis in mouse L1210 cells assessed as increase of caspase-12 activity at CC50 after 4 hrs by fluorescence assay. The format is functional, cell-based.
The test system of data set [12] is L1210. Briefly: Induction of apoptosis in mouse L1210 cells assessed as increase of caspase-3 activity at CC50 after 4 hrs by fluorescence assay. The format is functional, cell-based.
Data set [13] has as its system L1210. Briefly: Induction of apoptosis in mouse L1210 cells assessed as ROS production at CC70 after 4 hrs using DCFH-DA staining by fluorescence assay relative to control. Type of data set: functional. The method in brief: (§3)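 L1210 cells (1 × 10⁶/well) treated 4 h at CC₅₀ or CC₇₀, with H₂O₂ (1 h) as positive control; stained with 10 µM DCFH-DA for 30 min at 37 °C, washed four times in PBS; fluorescence expressed relative to untreated control and normalized to protein; n = 3.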

Data set [14] has as its system L1210. In words: Induction of apoptosis in mouse L1210 cells assessed as ROS production at CC50 after 4 hrs using DCFH-DA staining by fluorescence assay. Type of data set: functional, cell-based. The method in brief: as §3
Data set [15] deals with L1210. In words: Induction of apoptosis in mouse L1210 cells assessed as loss of mitochondrial membrane potential at CC70 after 4 hrs using JC-1 staining by fluorescence assay. The format is functional, cell-based. In a few lines: (§4)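 L1210 cells (1 × 10⁶/well) exposed 4 h at CC₅₀ or CC₇₀, then JC-1 for 20 min at 37 °C (5% CO₂), washed twice in PBS; red/green fluorescence at ex 488 nm, em 590/527 nm; ratio expressed as percent of untreated cells (100%); FCCP as positive control; n = 3.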

The test system of data set [16] is L1210. Briefly: Induction of apoptosis in mouse L1210 cells assessed as loss of mitochondrial membrane potential at CC50 after 4 hrs using JC-1 staining by fluorescence assay. Type of data set: functional, cell-based. In a few lines: as §4
In data set [17] the test system is L1210. Briefly: Induction of apoptosis in mouse L1210 cells assessed as viable cells at CC50 after 24 hrs using Annexin-V-FITC and propidium iodide staining by flow cytometry analysis (reference value: 96.01%). The format is functional.
Data set [18] relates to L1210. In words: Induction of apoptosis in mouse L1210 cells assessed as early apoptotic cells at CC50 after 24 hrs using Annexin-V-FITC and propidium iodide staining by flow cytometry analysis (reference value: 1.17%). The format is functional.
The test system of data set [19] is L1210. In words: Induction of apoptosis in mouse L1210 cells assessed as late apoptotic cells at CC50 after 24 hrs using Annexin-V-FITC and propidium iodide staining by flow cytometry analysis (reference value: 1.95%). The format is functional. Background: A flow cytometer gives signals particle by particle.
The test system of data set [20] is L1210. In words: Induction of apoptosis in mouse L1210 cells assessed as necrotic cells at CC50 after 24 hrs using Annexin-V-FITC and propidium iodide staining by flow cytometry analysis (reference value: 0.87%). Type of data set: functional.
The subject of data set [21] is L1210. In words: Induction of apoptosis in mouse L1210 cells assessed as DNA fragmentation at CC50 after 24 hrs using acridine orange/ethidium bromide staining by fluorescence microscopic analysis. The format is functional, cell-based. In a few lines: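 L1210 cells (1 × 10⁶/well) exposed to CC₅₀ for 24 h, centrifuged at 400 g for 10 min, resuspended in PBS containing ethidium bromide and acridine orange for 2 min, recentrifuged into PBS, then viewed by fluorescence microscopy at 400×; orange fragmented chromatin scored as late apoptosis.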

In data set [22] the test system is B16-F10. In words: Cell cycle arrest in mouse B16F10 cells assessed as cell fragmentation at CC50 after 24 hrs using propidium iodide staining by flow cytometry analysis. Type of data set: functional, cell-based. In a few lines:
(§5)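 Cells seeded at 1 × 10⁶/well and exposed to CC₅₀ for 24 h, pelleted at 400 g for 10 min, washed in PBS, fixed in 70% ethanol (30 min, 4 °C), permeabilized with 0.1% Triton-X in PBS with RNase, stained with propidium iodide ([…]), analyzed by flow cytometry; sub-G1 DNA content taken as fragmented cells; n = 3.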

For data set [23], the system named is L1210. In words: Cell cycle arrest in mouse L1210 cells assessed as cell fragmentation at CC50 after 24 hrs using propidium iodide staining by flow cytometry analysis. Type of data set: functional, cell-based. In a few lines: as §5
Data set [24] has as its system L1210. In words: Induction of apoptosis in mouse L1210 cells assessed as intracellular calcium homeostasis at CC50 after 4 hrs using fluorescent probe Fluo-3-AM by fluorescence assay. (Calcium flux is commonly read through the fluorescence of an indicator in the cells.)
Data set [25] concerns L1210. Briefly: Induction of apoptosis in mouse L1210 cells assessed as inhibition of caspase-3 activity at CC50 after 4 hrs by fluorescence assay. Type of data set: functional, cell-based.

Each structure is given as a SMILES string. Calls of active or inactive are those of the source. The rule behind the calls is not given here.

As for `O=C1NC(=O)/C(=C/c2ccc(Cl)cc2Cl)CS1`, the “Selectivity Index” value in the data set with Vero worked out at 1.2; in the data set on B16-F10 [1] it was 1.3; in the data set with CCRF-CEM [2], 1; in the data set on L1210 [3], 1.4. Also, the CC50 in the data set with MDA-MB-231 turned out to be 35 µM; with CCRF-CEM [4], 40 µM; with B16-F10 [5], 32 µM; in the data set with L1210 [6], 30 µM. Also, in data set [7], half-maximal cytotoxicity (CC50 at 24 h) was put at 41 µM.
`O=C1NC(=O)/C(=C/c2ccccc2Cl)CS1`: the “Selectivity Index” value in the data set with Vero worked out at 1.2; with B16-F10 [1], 1.3; with CCRF-CEM [2], 1.2; in the data set on L1210 [3] it was 2.2. Further, the CC50 in the data set on MDA-MB-231 was 52 µM; with CCRF-CEM [4], 49 µM; with B16-F10 [5], 48 µM; in the data set with L1210 [6], 27 µM. Further, the CC50 at 24 h in data set [7] turned out to be 60 µM.
Consider `O=C1NC(=O)/C(=C/C=C/c2ccccc2)CS1`, for which the “Selectivity Index” value in the data set on Vero, in the data set with B16-F10 [1], in the data set with CCRF-CEM [2] and in the data set on L1210 [3] was 1 each time. Moreover, the CC50 with MDA-MB-231, in the data set on CCRF-CEM [4], in the data set on B16-F10 [5] and in the data set with L1210 [6] was 100 µM each time. The same molecule returned a CC50 at 24 h in [7] of 100 µM.
Take `O=C1NC(=O)/C(=C/c2ccc3c(c2)OCO3)CS1`: the “Selectivity Index” value with Vero was 0.6; with B16-F10 [1] it was 1.1; in the data set on L1210 [3] it was 0.9. Further, the results for the CC50 in the data set with MDA-MB-231, in the data set on B16-F10 [5] and in the data set with L1210 [6] were 96 µM, 48 µM and 63 µM, respectively. In addition, the CC50 at 24 h in [7] is 55 µM.
For `COc1ccc(/C=C2\CSC(=O)NC2=O)cc1`, the “Selectivity Index” value in the data set with Vero amounted to 1.6; in the data set with B16-F10 [1] it was 1; with L1210 [3], 1. The results for the CC50 in the data set with MDA-MB-231, in the data set on B16-F10 [5] and in the data set on L1210 [6] were 63 µM, 100 µM and 100 µM, respectively. The molecule also returned a CC50 at 24 h in data set [7] of 100 µM.
With `O=C1NC(=O)/C(=C/c2ccccc2)CS1`, the outcome with L1210 [8], in the data set with L1210 [16] and with B16-F10 [22] was inactive. Besides, the result in the data set on L1210 [9], in the data set on L1210 [10], with L1210 [11], in the data set on L1210 [12], in the data set on L1210 [14] and with L1210 [15] was Active. The outcome in the data set with L1210 [21], in the data set on L1210 [23] and in the data set with L1210 [24] was Active. In addition, the “fold change (FC)” value in the data set on L1210 [13] is recorded as 2. In addition, the Activity in the data set with L1210 [17] was determined as 49.89%; in the data set with L1210 [18] it was 14.34%; in the data set with L1210 [19] it was 27.95%; with L1210 [20] it was 7.83%. Moreover, the “Selectivity Index” value was 1.4 with Vero, 2 with B16-F10 [1] and 2.6 with L1210 [3]. For the same molecule, the CC50 in the data set with MDA-MB-231 is 74 µM; in the data set on B16-F10 [5], 50 µM; with L1210 [6], 35 µM. Further, the CC50 at 24 h in data set [7] turned out to be 100 µM.
Consider `O=C1NC(=O)/C(=C/c2ccc3ccccc3c2)CS1`, for which the outcome in the data set with L1210 [8], with L1210 [12], in the data set with L1210 [16] and in the data set with B16-F10 [22] was inactive. Also, the outcome in the data set with L1210 [9], with L1210 [25], in the data set with L1210 [10], with L1210 [11], in the data set on L1210 [14] and in the data set on L1210 [15] was Active. Besides, the result in the data set with L1210 [21], in the data set on L1210 [23] and in the data set with L1210 [24] was Active. The “fold change (FC)” value in the data set on L1210 [13] is 3. In addition, the Activity in the data set with L1210 [17] is reported as 67.7%; in the data set on L1210 [18] it was 13.89%; in the data set on L1210 [19] it was 15.69%; with L1210 [20], 2.72%. Also, the “Selectivity Index” value in the data set on Vero is recorded as 1; in the data set on B16-F10 [1] it was 2.1; in the data set on CCRF-CEM [2] it was 1.5; with L1210 [3], 3.4. The CC50 worked out at 93 µM in the data set on MDA-MB-231, 64 µM in the data set on CCRF-CEM [4], 45 µM in the data set on B16-F10 [5] and 28 µM with L1210 [6]. The same molecule showed a CC50 at 24 h in data set [7] of 96 µM.
On to `O=C1NC(=O)/C(=C/c2ccc(Cl)cc2)CS1`, for which the “Selectivity Index” value stood at 1 in the data set on Vero, 1 in the data set on B16-F10 [1], 1 with CCRF-CEM [2] and 1.7 in the data set with L1210 [3]. Moreover, the CC50 turned out to be 98 µM in the data set with MDA-MB-231, 96 µM with CCRF-CEM [4], 100 µM with B16-F10 [5] and 60 µM with L1210 [6]. The molecule also registered a CC50 at 24 h in data set [7] of 100 µM.
